Results as given in ChEMBL document CHEMBL3272208, “(Vinylaryloxy)acetic acids. A new class of diuretic agents. 3. ((2-Nitro-1-alkenyl)aryloxy)acetic acids” (1976).

Assays:
Canis familiaris [1] = assay: Diuretic activity in mongrel dog assessed as volume of excreted urine at 1 mg/kg, iv measured between 15 to 45 mins after dosage (reference value: 1 to 4 ml/min); assay type: functional, Canis lupus familiaris
Procedure, shortened: (§1)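 Compounds were given iv to dogs as Na salts in H2O. […] The baseline is the mean of two 15-min periods before dosing. The response is the mean of two consecutive 15-min periods of maximal Na+ excretion, usually 15–45 min post-dose. Na+, K+ and Cl- are in μequiv/min and urine volume in ml/min, reported as control/drug.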

Canis familiaris [2] = assay: Diuretic activity in mongrel dog assessed as chloride level in excreted urine at 1 mg/kg, iv measured between 15 to 45 mins after dosage (reference value: 1 to 70 uequiv/min); assay type: functional, Canis lupus familiaris
Procedure, shortened: (§2)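 Compounds were given iv to dogs as Na salts in H2O. The baseline is the mean of two 15-min periods before dosing. The response is the mean of two consecutive 15-min periods of maximal Na+ excretion, usually 15–45 min post-dose. Na+, K+ and Cl- are in μequiv/min and urine volume in ml/min, reported as control/drug.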

Canis familiaris [3] = assay: Diuretic activity in mongrel dog assessed as potassium level in excreted urine at 1 mg/kg, iv measured between 15 to 45 mins after dosage (reference value: 6 to 47 uequiv/min); assay type: functional, Canis lupus familiaris; procedure, shortened: as §1
Canis familiaris [4] = assay: Diuretic activity in mongrel dog assessed as sodium level in excreted urine at 1 mg/kg, iv measured […] after dosage (reference value: 3 to 95 uequiv/min); assay type: functional, Canis lupus familiaris; procedure, shortened: as §2
Canis familiaris [5] = assay: Diuretic activity in mongrel dog assessed as chloride level in excreted urine at 5 mg/kg, po measured for 6 hrs (reference value: 2 mequivalents); assay type: functional, Canis lupus familiaris
Canis familiaris [6] = assay: Diuretic activity in mongrel dog assessed as sodium level in excreted urine at 5 mg/kg, po measured for 6 hrs (reference value: 2 mequivalents); assay type: functional, Canis lupus familiaris
Canis familiaris [7] = assay: Diuretic activity in mongrel dog assessed as volume of excreted urine at 5 mg/kg, po measured for 6 hrs (RVb = 180 ml)
Canis familiaris [8] = assay: Diuretic activity in mongrel dog assessed as potassium level in excreted urine at 5 mg/kg, po measured for 6 hrs (reference value: 1 mequivalents); assay type: functional, Canis lupus familiaris
Canis familiaris [9] = assay: Diuretic activity in mongrel dog assessed as potassium level in excreted urine at 5 mg/kg, iv measured between 15 to 45 mins after dosage (reference value: 12 to 70 uequiv/min); assay type: functional, Canis lupus familiaris; procedure, shortened: as §1
Canis familiaris [10] = assay: Diuretic activity in mongrel dog assessed as volume of excreted urine at 5 mg/kg, iv measured between 15 to 45 mins after dosage (reference value: 1 to 5 ml/min); assay type: functional, Canis lupus familiaris; procedure, shortened: as §1
Canis familiaris [11] = assay: Diuretic activity in mongrel dog assessed as chloride level in excreted urine at 5 mg/kg, iv measured between 15 to 45 mins after dosage (reference value: 1 to 65 uequiv/min); assay type: functional, Canis lupus familiaris; procedure, shortened: as §1
Canis familiaris [12] = assay: Diuretic activity in mongrel dog assessed as sodium level in excreted urine at 5 mg/kg, iv measured […] after dosage (reference value: 1 to 91 uequiv/min); assay type: functional, Canis lupus familiaris; procedure, shortened: as §1
Canis familiaris [13] = assay: Diuretic activity in mongrel dog assessed as chloride level in excreted urine at 10 mg/kg, iv measured between 15 to 45 mins after dosage (reference value: 3 to 64 uequiv/min); assay type: functional, Canis lupus familiaris; procedure, shortened: as §2
Canis familiaris [14] = assay: Diuretic activity in mongrel dog assessed as volume of excreted urine at 10 mg/kg, iv measured between 15 to 45 mins after dosage (reference value: 1 to 4 ml/min); assay type: functional, Canis lupus familiaris; procedure, shortened: as §1
Canis familiaris [15] = assay: Diuretic activity in mongrel dog assessed as potassium level in excreted urine at 10 mg/kg, iv measured between 15 to 45 mins after dosage (reference value: 7 to 63 uequiv/min); assay type: functional, Canis lupus familiaris; procedure, shortened: as §1
Canis familiaris [16] = assay: Diuretic activity in mongrel dog assessed as sodium level in excreted urine at 10 mg/kg, iv measured […] after dosage (reference value: 5 to 66 uequiv/min); assay type: functional, Canis lupus familiaris; procedure, shortened: as §1
Canis familiaris [17] = assay: Diuretic activity in mongrel dog assessed as volume of excreted urine at 0.4 mg/kg, po measured for 6 hrs (RVb = 180 ml)
Canis familiaris [18] = assay: Diuretic activity in mongrel dog assessed as chloride level in excreted urine at 0.4 mg/kg, po measured for 6 hrs (reference value: 2 mequivalents); assay type: functional, Canis lupus familiaris
Canis familiaris [19] = assay: Diuretic activity in mongrel dog assessed as potassium level in excreted urine at 0.4 mg/kg, po measured for 6 hrs (reference value: 1 mequivalents); assay type: functional, Canis lupus familiaris
Canis familiaris [20] = assay: Diuretic activity in mongrel dog assessed as sodium level in excreted urine at 0.4 mg/kg, po measured for 6 hrs (reference value: 2 mequivalents); assay type: functional, Canis lupus familiaris
Canis familiaris [21] = assay: Diuretic activity in mongrel dog assessed as sodium level in excreted urine at 1 mg/kg, po measured for 6 hrs (reference value: 2 mequivalents); assay type: functional, Canis lupus familiaris
Canis familiaris [22] = assay: Diuretic activity in mongrel dog assessed as chloride level in excreted urine at 1 mg/kg, po measured for 6 hrs (reference value: 2 mequivalents); assay type: functional, Canis lupus familiaris
Canis familiaris [23] = assay: Diuretic activity in mongrel dog assessed as potassium level in excreted urine at 1 mg/kg, po measured for 6 hrs (reference value: 1 mequivalents); assay type: functional, Canis lupus familiaris
Canis familiaris [24] = assay: Diuretic activity in mongrel dog assessed as volume of excreted urine at 1 mg/kg, po measured for 6 hrs (RVb = 180 ml)

| SMILES | Activity (Canis familiaris [1]) | Activity (Canis familiaris [2]) | Activity (Canis familiaris [3]) | Activity (Canis familiaris [4]) | Activity (Canis familiaris [9]) | Activity (Canis familiaris [10]) | Activity (Canis familiaris [11]) | Activity (Canis familiaris [12]) | further results |
| --- | --- | --- | --- | --- | --- | --- | --- | --- | --- |
| CC/C(=C\c1ccc(OCC(=O)O)c2ccccc12)[N+](=O)[O-] | 13 mL/min | 2036 uEq/min | 179 uEq/min | 1848 uEq/min |  |  |  |  |  |
| COC(=O)COc1ccc(/C=C(\C)[N+](=O)[O-])c(Cl)c1Cl |  |  |  |  |  |  |  |  | Activity (Canis familiaris [5]): 47 milliequivalent; Activity (Canis familiaris [6]): 37 milliequivalent; Activity (Canis familiaris [7]): 769 mL; Activity (Canis familiaris [8]): 7 milliequivalent |
| CC/C(=C\c1ccc(OCCCC(=O)O)c(Cl)c1Cl)[N+](=O)[O-] |  |  |  |  | 29 uEq/min | 3 mL/min | 28 uEq/min | 62 uEq/min |  |
| O=C(O)COc1c(Cl)cc(Cl)cc1/C=C/[N+](=O)[O-] |  |  |  |  | 33 uEq/min | 2 mL/min | 3 uEq/min | 33 uEq/min |  |
| CC/C(=C\c1ccc(C(=O)O)cc1Cl)[N+](=O)[O-] |  |  |  |  |  |  |  |  | Activity (Canis familiaris [13]): 146 uEq/min; Activity (Canis familiaris [14]): 3 mL/min; Activity (Canis familiaris [15]): 63 uEq/min; Activity (Canis familiaris [16]): 182 uEq/min |
| C/C(=C\c1cc(Cl)ccc1OCC(=O)O)[N+](=O)[O-] | 2 mL/min | 7 uEq/min | 17 uEq/min | 22 uEq/min |  |  |  |  |  |
| CC/C(=C\c1cc(Cl)ccc1OCC(=O)O)[N+](=O)[O-] |  |  |  |  | 48 uEq/min | 4 mL/min | 75 uEq/min | 117 uEq/min |  |
| O=C(O)COc1ccc(/C=C/[N+](=O)[O-])c(Cl)c1Cl | 4 mL/min | 47 uEq/min | 7 uEq/min | 132 uEq/min |  |  |  |  |  |
| CC/C(=C\c1ccc(OCC(=O)O)cc1Cl)[N+](=O)[O-] | 13 mL/min | 1431 uEq/min | 101 uEq/min | 1398 uEq/min |  |  |  |  |  |
| C/C(=C\c1ccc(OCC(=O)O)c(Cl)c1Cl)[N+](=O)[O-] | 11 mL/min | 2163 uEq/min | 104 uEq/min | 2128 uEq/min |  |  |  |  | Activity (Canis familiaris [17]): 628 mL; Activity (Canis familiaris [18]): 31 milliequivalent; Activity (Canis familiaris [19]): 7 milliequivalent; Activity (Canis familiaris [20]): 25 milliequivalent |
| C/C(=C\c1ccc(OC(C)C(=O)O)c(Cl)c1Cl)[N+](=O)[O-] (centres undefined) |  |  |  |  | 74 uEq/min | 9 mL/min | 1228 uEq/min | 1191 uEq/min |  |
| C/C(=C\c1ccc(C(=O)O)cc1Cl)[N+](=O)[O-] |  |  |  |  |  |  |  |  | Activity (Canis familiaris [13]): 335 uEq/min; Activity (Canis familiaris [14]): 7 mL/min; Activity (Canis familiaris [15]): 45 uEq/min; Activity (Canis familiaris [16]): 364 uEq/min |
| C/C(=C\c1ccc(OCC(=O)O)cc1Cl)[N+](=O)[O-] | 7 mL/min | 765 uEq/min | 92 uEq/min | 683 uEq/min |  |  |  |  | Activity (Canis familiaris [21]): 16 milliequivalent; Activity (Canis familiaris [22]): 22 milliequivalent; Activity (Canis familiaris [23]): 5 milliequivalent; Activity (Canis familiaris [24]): 402 mL |
| O=C(O)COc1ccc(/C=C/[N+](=O)[O-])cc1 |  |  |  |  | 35 uEq/min | 2 mL/min | 5 uEq/min | 80 uEq/min |  |
